Assay results as given in ChEMBL document CHEMBL4765486, “Novel Nonsecosteroidal Vitamin D Receptor Modulator Combined with Gemcitabine Enhances Pancreatic Cancer Therapy through Remodeling of the Tumor Microenvironment” (J Med Chem, 2021).
Active and inactive are the calls of the source. Unless noted, the rule behind the calls is not given here.

Columns and labels:
DSL-6A/C1 [1] = conditions: Rattus norvegicus, dose 100.0 mg/kg, time 12.0 day
LTC-14 [2] = assay: Inhibition of rat LTC-14 cells interaction with DSL-6A/C1 cells in conditioned media assessed as inhibition of POSTN protein expression at 0.5 uM measured after 24 hrs by Western blot analysis; type: functional, cell-based
Method in brief: (§1)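 LTC-14 cells were treated for 24 h with DSL-6A/C1 conditioned medium plus compound (0.5 μM). Proteins were separated on 10% SDS-PAGE, transferred to PVDF and probed with rabbit anti-PDGF-A or anti-POSTN, with β-actin as loading reference.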

Vitamin D3 receptor = molecular target: T1, Vitamin D3 receptor (Homo sapiens, UniProt P11473); assay: Binding affinity to VDR (unknown origin) by fluorescence polarization assay
T1 sequence (P11473 whole entry): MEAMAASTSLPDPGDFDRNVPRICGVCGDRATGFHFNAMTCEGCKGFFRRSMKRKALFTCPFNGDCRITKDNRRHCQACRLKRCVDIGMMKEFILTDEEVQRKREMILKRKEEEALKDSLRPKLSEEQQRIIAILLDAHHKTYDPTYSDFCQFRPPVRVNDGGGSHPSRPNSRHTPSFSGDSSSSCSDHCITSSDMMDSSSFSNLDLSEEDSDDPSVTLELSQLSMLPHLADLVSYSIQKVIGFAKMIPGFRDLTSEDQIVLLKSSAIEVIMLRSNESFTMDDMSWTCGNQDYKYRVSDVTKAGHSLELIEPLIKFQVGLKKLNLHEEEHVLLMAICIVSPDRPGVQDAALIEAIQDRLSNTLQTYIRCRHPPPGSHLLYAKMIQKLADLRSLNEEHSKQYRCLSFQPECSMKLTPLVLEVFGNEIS
Method in brief: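 Competitive VDR binding was measured by PolarScreen fluorescence polarization, in triplicate.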

[3] = molecular target: T2, Vitamin D3 receptor (Homo sapiens) (UniProt P11473); assay: Agonist activity at VDR (unknown origin) expressed in HEK293 cells co-transfected with pGL4.27-SPP3-Luc and CMV-hRXRalpha and pCMX-Renilla plasmids after 24 hrs by dual luciferase reporter gene assay; type: cell-based; conditions: filed as agonist, dose 0.0001-1 µM
T2 sequence (whole entry): T1 sequence (P11473 whole entry)
Method in brief: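 HEK293 cells in 48-well plates were transfected per well with 40 ng TK-Spp×3-LUC reporter, 20 ng pCMX-Renilla, 30 ng pENTER-CMV-hRXRα and 100 ng pCMX-VDR using Lipofectamine 2000. Compounds were added 8 h post-transfection, and dual-luciferase activity was read 24 h later. Firefly signal was normalised to Renilla. The experiment was run three times.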

[4] = molecular target: T2, Vitamin D3 receptor (Homo sapiens); assay: Binding affinity to VDR (unknown origin) at 1 uM by fluorescence polarization assay relative to calcipotriol; conditions: filed as agonist
Method in brief: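 PolarScreen VDR competitor fluorescence polarization assay with compounds at 1 μM in triplicate. Read-out used 535 nm excitation and 590 nm emission filters.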

LTC-14 [5] = assay: Inhibition of rat LTC-14 cells activation assessed as inhibition of Hgf mRNA expression at 0.5 uM treated under conditioned media of DSL-6A/C1 cells for 24 hrs by q-PCR analysis; type: functional, cell-based
Method in brief: (§2)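 LTC-14 PSCs were exposed for 24 h to conditioned medium from rat DSL-6A/C1 cancer cells containing compound at 0.5 μM. Pdgfa, Pdgfb, Fgf2, Hgf and Periodin mRNA were quantified by RT-qPCR. Three repeats, mean ± SD versus CM alone.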

LTC-14 [6] = assay: Inhibition of rat LTC-14 cells interaction with DSL-6A/C1 cells in conditioned media assessed as inhibition of PDGF-A protein expression at 0.5 uM measured after 24 hrs by Western blot analysis; type: functional, cell-based
Method in brief: as §1

[7] = Cytotoxicity against rat LTC-14 cells assessed as reduction in cell proliferation incubated for 24 hrs by MTT assay; type: cell-based; conditions: LTC-14, 24 h
DSL-6A/C1 [8] = assay: Antiproliferative activity against rat DSL-6A/C1 cells assessed as reduction in cell viability at 0.5 uM incubated for 24 hrs compound treated LTC-14-CM cells by MTT assay; type: functional, cell-based
Method in brief: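 LTC-14 PSCs were pretreated with compound for 24 h. Their collected supernatant was used to culture DSL-6A/C1 cells, and proliferation was read by MTT: 4 h incubation with MTT (5 mg/mL stock), absorbance at 570 nm. Run in triplicate, compared with untreated PSC-CM.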

Mus musculus [9] = assay: Inhibition of GFP-tagged rat LTC-14 cells activation in BALB/c nude mouse xenografted along with luciferase-tagged DSL-6A/C1-Luc cells assessed as reduction in alpha-smooth muscle actin expression in tumor at 500 ug/kg, ip administered once every 3 days for 12 days coadministered with gemcitabine at 100 mg/kg by DAPI staining based laser confocal scanning microscopy; type: functional, organism-based; conditions: dose 500.0 µg/kg, time 12.0 day
Method in brief: (§3)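 Tumours were taken from orthotopic co-inoculated nude mice given gemcitabine 100 mg/kg plus compound (500 μg/kg) or calcipotriol (60 μg/kg) ip for 12 days. Sections were fixed in 4% PFA, permeabilised with 0.5% Triton X-100 and blocked in 5% BSA. They were incubated with anti-α-SMA overnight at 4 °C, then an Alexa Fluor 594 secondary for 1 h at 37 °C, DAPI-counterstained and imaged by confocal microscopy.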

LTC-14 [10] = assay: Inhibition of rat LTC-14 cells activation assessed as reduction in ECM deposition resulting in doxorubicin accumulation in PSC spheres pretreated with compounds followed by doxorubicin addition by laser confocal microscopy analysis; type: functional, cell-based
Method in brief: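 LTC-14 cells were grown in 3D culture to form PSC spheres and treated with compounds. Fluorescent doxorubicin was then added, and its penetration into the spheres was imaged by laser confocal microscopy. Three repeats, versus untreated control.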

LTC-14 [11] = assay: Inhibition of rat LTC-14 cells activation assessed decrease in TGF-beta1 induced Acta2 mRNA expression at 0.5 uM incubated for 24 hrs by q-PCR analysis; type: functional, cell-based
Method in brief: (§4)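 Immortalized rat PSC line LTC-14, about 1×10^5 cells per well, was grown 24 h at 37 °C in 5% CO2. Cells then received compound (0.5 μM) plus TGF-β1 for 24 h; TGF-β1 is stated as 0.5 ng/mL in the text and 5 ng/mL in the methods. Col1a1 and Acta2 mRNA were measured by RT-qPCR. Mean ± SD versus TGF-β1 alone.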

DSL-6A/C1 [12] = assay: Antiproliferative activity against rat DSL-6A/C1 cells assessed as reduction in cell viability at 0.5 uM treated with conditioned media of LTC-14 cells for 24 hrs by MTT assay; type: functional, cell-based
Method in brief: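 Rat pancreatic cancer DSL-6A/C1 cells were cultured in supernatant from LTC-14 PSCs (PSC-CM) with compound added at 0.5 μM for 24 h. Viability was then read by MTT: 4 h incubation with MTT (5 mg/mL stock), absorbance at 570 nm. Run in triplicate, compared with PSC-CM alone.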

LTC-14 [13] = assay: Inhibition of rat LTC-14 cells activation assessed as inhibition of Fgf mRNA expression at 0.5 uM treated under conditioned media of DSL-6A/C1 cells for 24 hrs by q-PCR analysis; type: functional, cell-based
Method in brief: as §2

LTC-14 [14] = assay: Inhibition of rat LTC-14 cells activation assessed decrease in TGF-beta1 induced collagen 1 protein expression at 0.5 uM incubated for 24 hrs by Western blot analysis; type: functional, cell-based
Method in brief: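 LTC-14 cells were treated for 24 h with compound (0.5 μM) plus TGF-β1 (0.5 ng/mL in the text, 5 ng/mL in the methods). Lysates were run on 10% SDS-PAGE, transferred to PVDF and probed with rabbit anti-collagen I, with β-actin as reference. Bands were quantified by densitometry versus TGF-β1 alone.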

[15] = Cytotoxicity against rat DSL-6A/C1 cells assessed as reduction in cell proliferation at 0.5 uM incubated for 24 hrs by MTT assay; type: cell-based; conditions: dsl-6a/c1, 24 h
DSL-6A/C1 [16] = assay: Potentiation of gemcitabine-induced antitumor activity against luciferase-tagged rat DSL-6A/C1 cells and GFP-tagged LTC-14 cells co-inoculated in orthotropic xenograft BALB/c nude mouse model of pancreatic cancer assessed as reduction in tumor volume at 500 ug/kg, ip administered once every 3 days for 12 days coadministered with gemcitabine at 100 mg/kg and measured after 3 days post last dose by IVIS optical imaging analysis; type: functional, organism-based; conditions: dose 500.0 µg/kg, time 12.0 day
Method in brief: (§5)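 DSL-6A/C1-luci and LTC-14-GFP cells were co-inoculated orthotopically into the pancreas of nude mice, n=5 per group. Treatment began 7 days after grafting (methods) or 14 days (text). Gemcitabine 100 mg/kg ip every 3 days, alone or with compound 500 μg/kg or calcipotriol 60 μg/kg in ethanol/polyoxyethylene castor oil/saline (1:1:18), for 12 days. Tumour growth was followed by bioluminescence imaging.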

LTC-14 [17] = assay: Inhibition of rat LTC-14 cells activation assessed as inhibition of Periodin-mRNA expression at 0.5 uM treated under conditioned media of DSL-6A/C1 cells for 24 hrs by q-PCR analysis; type: functional, cell-based
Method in brief: as §2

LTC-14 [18] = assay: Inhibition of rat LTC-14 cells activation assessed as inhibition of PDGFA mRNA expression at 0.5 uM treated under conditioned media of DSL-6A/C1 cells for 24 hrs by q-PCR analysis; type: functional, cell-based
Method in brief: as §2

LTC-14 [19] = assay: Inhibition of rat LTC-14 cells activation assessed as inhibition of PDGFB mRNA expression at 0.5 uM treated under conditioned media of DSL-6A/C1 cells for 24 hrs by q-PCR analysis; type: functional, cell-based
Method in brief: as §2

LTC-14 [20] = assay: Inhibition of rat LTC-14 cell activation assessed decrease in TGF-beta1 induced Colla1 mRNA expression at 0.5 uM incubated for 24 hrs by q-PCR analysis; type: functional
Method in brief: as §4

Mus musculus [21] = assay: Inhibition of GFP-tagged rat LTC-14 cells activation in BALB/c nude mouse xenografted along with luciferase-tagged DSL-6A/C1-Luc cells assessed as reduction in alpha-smooth muscle actin expression in tumor at 60 ug/kg, ip administered once every 3 days for 12 days coadministered with gemcitabine at 100 mg/kg and measured after 3 days post last dose and by DAPI staining based laser confocal scanning microscopy; type: functional, organism-based; conditions: dose 60.0 µg/kg, time 12.0 day
Method in brief: as §3

DSL-6A/C1 [22] = assay: Potentiation of gemcitabine-induced antitumor activity against rat DSL-6A/C1-Luc cells and LTC-14-GFP cells co-inoculated in orthotropic xenograft BALB/c nude mouse model of pancreatic cancer assessed as reduction in tumor volume at 60 ug/kg, ip administered once every 3 days for 12 days coadministered with gemcitabine at 100 mg/kg and measured after 3 days post last dose by IVIS optical imaging analysis; type: functional, organism-based; conditions: dose 60.0 µg/kg, time 12.0 day
Method in brief: as §5

| SMILES | inhibition (LTC-14 [2]) | IC50 (Vitamin D3 receptor) | Activity [3] | RBA [4] | inhibition (LTC-14 [5]) | inhibition (LTC-14 [6]) | IC50 [7] | Activity (DSL-6A/C1 [8]) | inhibition (Mus musculus [9]) | inhibition (LTC-14 [10]) | inhibition (LTC-14 [11]) | Activity (DSL-6A/C1 [12]) | inhibition (LTC-14 [13]) | inhibition (LTC-14 [14]) | Activity [15] | TGI (DSL-6A/C1 [16]) | inhibition (LTC-14 [17]) | inhibition (LTC-14 [18]) | inhibition (LTC-14 [19]) | inhibition (LTC-14 [20]) | other results |
| --- | --- | --- | --- | --- | --- | --- | --- | --- | --- | --- | --- | --- | --- | --- | --- | --- | --- | --- | --- | --- | --- |
| Nc1ccn([C@@H]2O[C@H](CO)[C@@H](O)C2(F)F)c(=O)n1 |  |  |  |  |  |  |  |  |  |  |  |  |  |  |  |  |  |  |  |  | TGI (DSL-6A/C1 [1]): inactive |
| CCn1cc(C(CC)(CC)c2ccc(OCC(C)O)c(C)c2)cc1C(=O)NCC(O)CO (centres undefined) | Active | 81.6 nM | Dose-dependent effect | 86% | Active | Active | > 10000 nM | Active | Active | Active | Active | inactive | Active | Active | Non-Toxic | Active | Active | Active | Active | Active |  |
| C=C1/C(=C/C=C2\CCC[C@]3(C)[C@@H]([C@H](C)/C=C/[C@@H](O)C4CC4)CC[C@@H]23)C[C@@H](O)C[C@@H]1O |  |  | Dose-dependent effect |  |  |  | > 10000 nM |  |  |  | Active |  |  | Active | Non-Toxic |  |  |  |  | Active | inhibition (Mus musculus [21]): Active; Activity (DSL-6A/C1 [22]): Active |
| CCN(CC)CCCNC(=O)c1ccc(C(CC)(CC)c2ccc(OCCC(C)(C)O)c(C)c2)n1CC | Active | 92.5 nM | Dose-dependent effect | 85% | Active | Active | > 10000 nM | Active | Active | Active | Active | inactive | Active | Active | Non-Toxic | Active | Active | Active | Active | Active |  |
